How the values were obtained:
Type in all cases: functional
[1] = system: Tobacco mosaic virus; experiment: Antiviral activity against Tobacco mosaic virus (TMV) in tobacco leaf juice at 100 ug/ml after 72 hr by half-leaf method
How it was run: (§1)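 Detached leaf (half-leaf) assay in Nicotiana tabacum var. Xanthi nc, 5−6 growth stage. Whole leaf inoculated with TMV (5.88 × 10−2 μg/mL) by juice-leaf rubbing, then cut in half along the main vein. One half soaked 20 min in compound solution, the other in double-distilled water. Halves cultured 72 h at 25 °C. At least three replicates. Inhibition % = (control − treated mean local lesions)/control × 100.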

[2] = system: Tobacco mosaic virus; experiment: Antiviral activity against Tobacco mosaic virus (TMV) in tobacco plant leaf assessed as inactivation effect at 100 ug/ml after 3 to 4 days
How it was run: (§2)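 TMV mixed with an equal volume of compound solution for 30 min. The mixture was inoculated on the left half of N. tabacum var. Xanthi nc leaves, and virus mixed with solvent on the right half as control. Local lesions recorded 3−4 days after inoculation, three replicates. Inhibition % calculated from mean lesion numbers versus control.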

[3] = system: Tobacco mosaic virus; experiment: Antiviral activity against Tobacco mosaic virus (TMV) in tobacco plant leaf assessed as inactivation effect at 500 ug/ml after 3 to 4 days; how it was run: as §2
[4] = system: Tobacco mosaic virus; experiment: Antiviral activity against Tobacco mosaic virus (TMV) in tobacco plant leaf assessed as protection effect at 500 ug/ml after 3 to 4 days
How it was run: (§3)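 Compound smeared on the left half of growing N. tabacum var. Xanthi nc leaves of the same age, solvent on the right half as control. Leaves inoculated with TMV 12 h later. Local lesions counted 3−4 days after inoculation, three replicates. Inhibition % = (control − treated mean lesions)/control × 100.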

[5] = system: Tobacco mosaic virus; experiment: Antiviral activity against Tobacco mosaic virus (TMV) in tobacco leaf juice at 500 ug/ml after 72 hr by half-leaf method; how it was run: as §1
[6] = system: Tobacco mosaic virus; experiment: Antiviral activity against Tobacco mosaic virus (TMV) in tobacco plant leaf assessed as curative effect at 100 ug/ml after 3 to 4 days
How it was run: (§4)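 Whole plants of N. tabacum var. Xanthi nc at the same leaf age. Whole leaves dip-inoculated with TMV (6.0 × 10−3 mg/mL), then washed with water and dried. Compound smeared on the left half-leaf, solvent on the right as control. Local lesions counted 3−4 days after inoculation, three replicates. Inhibition % calculated from mean lesion numbers versus control.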

[7] = system: Tobacco mosaic virus; experiment: Antiviral activity against Tobacco mosaic virus (TMV) in tobacco plant leaf assessed as protection effect at 100 ug/ml after 3 to 4 days; how it was run: as §3
[8] = system: Tobacco mosaic virus; experiment: Antiviral activity against Tobacco mosaic virus (TMV) in tobacco plant leaf assessed as curative effect at 500 ug/ml after 3 to 4 days; how it was run: as §4

SMILES	inhibition at 100 µg/mL [1]	inhibition at 100 µg/mL [2]	inhibition at 500 µg/mL [3]	inhibition at 500 µg/mL [4]	inhibition at 500 µg/mL [5]	inhibition at 100 µg/mL [6]	inhibition at 100 µg/mL [7]	inhibition at 500 µg/mL [8]
COc1cc2c3c(c4ccc(OCC#N)cc4c2cc1OC)CN1CCC[C@H]1C3	31.5%	27.9%	58.2%	54.3%	60%	30.4%	26.3%	57.8%
CCOc1ccc2c3c(c4cc(OC)c(OC)cc4c2c1)C[C@H]1CCCN1C3	32.5%	28.5%	43.7%	40.2%	50%	27.2%	10.4%	49.7%
COc1ccc2c3c(c4cc(OC)c(OC)cc4c2c1)C[C@H]1CCCN1C3 [(-)-ANTOFINE]	30.4%	29.4%	58%	55.7%	65.8%	33.4%	32.3%	62.5%
COc1ccc2c3c(c4cc(OC)c(OC)cc4c2c1)C[C@@H]1CCCN1C3 [HYPOESTESTATIN 1]	30.5%	26.7%	55.5%	51.1%	60.2%	28.4%	37.2%	56.4%
CNCC(=O)N[C@@H](CO)C(=O)N[C@H]1[C@H](O)[C@@H](O)[C@H](n2ccc(N)nc2=O)O[C@@H]1C(N)=O [NINGNANMYCIN]	26.8%	25%	54.2%	57.9%	69.3%	23.1%	38.4%	58.7%
COc1cc2c3c(c4ccc(OCC#N)cc4c2cc1OC)CN1CCC[C@@H]1C3	40%	38.7%	72.3%	74.5%	79.3%	44.1%	42.3%	75.1%
COc1cc2c3c(c4ccc(OC(C)=O)cc4c2cc1OC)CN1CCC[C@H]1C3	30.6%	19.3%	58.5%	54.2%	68.7%	22.4%	16.2%	59.4%
C#CCOc1ccc2c3c(c4cc(OC)c(OC)cc4c2c1)C[C@H]1CCCN1C3	43.7%	38.9%	52.8%	58.6%	61.2%	36.1%	39.7%	59.3%
COc1cc2c3c(c4ccc(O)cc4c2cc1OC)CN1CCC[C@H]1C3	21.3%	17.8%	46.2%	43.2%	52.2%	23.2%	19.5%	49.6%
COc1cc2c3c(c4ccc(O)cc4c2cc1OC)CN1CCC[C@@H]1C3	40%	33.5%	65.3%	60.4%	70.5%	42%	35.4%	72.4%
CCOc1ccc2c3c(c4cc(OC)c(OC)cc4c2c1)C[C@@H]1CCCN1C3	25.6%	23%	53.2%	48%	56.2%	24.3%	28.5%	51.1%
COc1cc2c3c(c4ccc(OCCO)cc4c2cc1OC)CN1CCC[C@@H]1C3	47.5%	40.9%	70.4%	71.6%	78.2%	42.8%	39.5%	74.2%
C#CCOc1ccc2c3c(c4cc(OC)c(OC)cc4c2c1)C[C@@H]1CCCN1C3	48.6%	42.4%	70%	71.6%	75%	45.5%	40.9%	74.9%
COc1cc2c3c(c4ccc(OCCO)cc4c2cc1OC)CN1CCC[C@H]1C3	10%	12%	40.5%	42.3%	43.9%	18.6%	10.5%	44%

Reference: ChEMBL document CHEMBL3045436, “Synthesis and antiviral activities of antofine analogues with different C-6 substituent groups” (2013)
